Experimental data reported in ChEMBL document CHEMBL1124955, “2-substituted-1-naphthols as potent 5-lipoxygenase inhibitors with topical antiinflammatory activity” (J Med Chem, 1990).

What was measured:
[1] = molecular target: T1, Polyunsaturated fatty acid 5-lipoxygenase (Rattus norvegicus, UniProt P12527); assay: Ability to inhibit 5-lipoxygenase by using a crude preparation of the cytosolic enzyme from the rat basophilic leukemia (RBL-1) cell line; assay type: cell-based
T1 sequence (P12527 whole entry): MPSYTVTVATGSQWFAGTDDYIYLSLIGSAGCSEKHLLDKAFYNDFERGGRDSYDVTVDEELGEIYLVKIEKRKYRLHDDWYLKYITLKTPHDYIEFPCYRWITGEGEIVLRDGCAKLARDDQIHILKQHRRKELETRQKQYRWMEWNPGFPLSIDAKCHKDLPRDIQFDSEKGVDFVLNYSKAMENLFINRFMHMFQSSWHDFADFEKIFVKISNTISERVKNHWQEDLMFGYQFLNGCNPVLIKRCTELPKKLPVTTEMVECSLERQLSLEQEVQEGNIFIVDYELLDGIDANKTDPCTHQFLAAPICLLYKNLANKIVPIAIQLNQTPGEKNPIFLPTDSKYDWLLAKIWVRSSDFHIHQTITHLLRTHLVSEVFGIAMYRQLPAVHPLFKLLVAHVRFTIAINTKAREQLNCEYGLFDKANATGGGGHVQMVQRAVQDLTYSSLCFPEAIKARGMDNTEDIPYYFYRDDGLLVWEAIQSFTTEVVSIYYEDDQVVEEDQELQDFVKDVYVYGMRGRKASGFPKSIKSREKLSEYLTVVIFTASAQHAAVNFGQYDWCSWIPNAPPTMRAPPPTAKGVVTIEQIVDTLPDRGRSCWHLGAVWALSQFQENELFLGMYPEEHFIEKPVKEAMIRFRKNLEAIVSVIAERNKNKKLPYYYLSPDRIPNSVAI
In short: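 Crude cytosolic enzyme (supernatant) from RBL-1 cells, amount giving net 3300–3800 dpm 5-HETE (9–20 μg cell protein/assay). Enzyme is preincubated 5 min at 37 °C, pH 7.0, with compound (in 5% DMSO/Tris pH 8.5) in phosphate buffer with EDTA, gelatin, glutathione, CaCl2 and 0.012 mM indomethacin. Reaction is started with 0.042 mM final [14C]arachidonic acid and stopped by freezing after 2 min.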

Mus musculus = assay: Percentage inhibition of the mouse arachidonic acid induced ear edema assay (AA) at a dose of 100 ug/ear; assay type: functional
In short: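 Groups of 10 male CF1 mice (18–20 g). Compound in acetone is applied topically to both ears just before 1 mg arachidonic acid in acetone is applied to one ear; the other ear serves as control. Mice are killed 60 min later and 6-mm ear punches weighed; swelling is the weight difference. %Inhibition = [(C−T)/C]×100, with Student's t test.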

Cyclooxygenase = molecular target: T2, Cyclooxygenase (Bos taurus, UniProt O62664+O62698); assay: In vitro inhibition of Prostaglandin G/H synthase in BSV cell line.; assay type: cell-based
T2 sequence (O62664 whole entry): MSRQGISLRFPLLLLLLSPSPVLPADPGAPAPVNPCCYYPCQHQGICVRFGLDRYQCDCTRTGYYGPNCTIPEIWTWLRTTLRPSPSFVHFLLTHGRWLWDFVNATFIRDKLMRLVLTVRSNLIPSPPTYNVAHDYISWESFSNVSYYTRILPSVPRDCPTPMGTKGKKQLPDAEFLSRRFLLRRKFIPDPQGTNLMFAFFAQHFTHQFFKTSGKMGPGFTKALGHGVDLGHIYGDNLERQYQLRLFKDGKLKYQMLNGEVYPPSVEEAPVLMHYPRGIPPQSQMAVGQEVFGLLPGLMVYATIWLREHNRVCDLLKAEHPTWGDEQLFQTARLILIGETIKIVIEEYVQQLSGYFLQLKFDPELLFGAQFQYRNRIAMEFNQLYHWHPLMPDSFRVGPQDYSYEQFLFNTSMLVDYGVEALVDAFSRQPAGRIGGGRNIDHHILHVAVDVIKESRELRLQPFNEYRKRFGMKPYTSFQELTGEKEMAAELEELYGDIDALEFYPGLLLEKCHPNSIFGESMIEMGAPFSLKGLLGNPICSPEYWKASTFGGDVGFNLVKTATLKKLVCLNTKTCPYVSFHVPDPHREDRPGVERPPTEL
T2 sequence (O62698 whole entry): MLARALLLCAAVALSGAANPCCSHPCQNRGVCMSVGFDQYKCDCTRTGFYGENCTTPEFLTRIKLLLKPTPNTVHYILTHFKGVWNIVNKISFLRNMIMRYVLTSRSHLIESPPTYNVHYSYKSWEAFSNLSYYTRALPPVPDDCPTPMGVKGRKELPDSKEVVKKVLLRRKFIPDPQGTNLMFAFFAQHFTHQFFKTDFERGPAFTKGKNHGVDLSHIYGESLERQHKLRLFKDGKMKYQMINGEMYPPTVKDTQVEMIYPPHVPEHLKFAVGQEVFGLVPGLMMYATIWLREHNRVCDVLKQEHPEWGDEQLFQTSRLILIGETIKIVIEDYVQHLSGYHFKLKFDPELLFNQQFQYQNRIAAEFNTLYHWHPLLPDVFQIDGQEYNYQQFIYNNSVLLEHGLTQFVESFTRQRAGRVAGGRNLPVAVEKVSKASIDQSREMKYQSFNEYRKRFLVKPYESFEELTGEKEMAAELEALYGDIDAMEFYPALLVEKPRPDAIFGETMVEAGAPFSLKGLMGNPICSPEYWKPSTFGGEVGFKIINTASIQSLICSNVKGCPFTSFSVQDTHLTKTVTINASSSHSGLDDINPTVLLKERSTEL

Row | Structure (SMILES) | IC50 [1] [nM] | Inhibition (Mus musculus) [%] | IC50 (Cyclooxygenase) [nM]
1 | COc1ccc(Cc2ccc3ccccc3c2O)cc1OC | 51 | 60 | –
2 | Oc1c(CCc2ccccc2)ccc2ccccc12 | 140 | 69 | –
3 | Oc1c(Cc2cccc(Br)c2)ccc2ccccc12 | 88 | 55 | –
4 | CC(c1ccccc1)c1ccc2ccccc2c1O (centres undefined) | 70 | 45 | 8700
5 | Oc1c(/C=C\c2ccccc2)ccc2ccccc12 | 160 | 65 | 13000
6 | Oc1c(Cc2cccc(Cl)c2)ccc2ccccc12 | 52 | 67 | –
7 | Oc1c(Cc2ccc(Cl)cc2)ccc2ccccc12 | 39 | 66 | –
8 | O=C(c1ccccc1)c1cc(Cc2ccccc2)c(O)c2ccccc12 | 54 | 41 | –
9 | Cc1cc(Cc2ccccc2)c(O)c2ccccc12 | 20 | 62 | –
10 | COc1ccc(Cc2ccc3ccccc3c2O)cc1 | 75 | 85 | –
11 | Oc1c(Cc2ccccc2)cc(-c2ccccc2)c2ccccc12 | 56 | 26 | –
12 | O=[N+]([O-])c1cc(Cc2ccccc2)c(O)c2ccccc12 | 48000 | 28 | –
13 | CCOC(=O)CCc1ccc2ccccc2c1O | 58 | 69 | 13000
14 | COc1cc(Cc2ccccc2)c(O)c2ccccc12 | 31 | 69 | –
15 | Cc1ccc(C)c2c(O)c(Cc3ccccc3)ccc12 | 120 | 52 | –
16 | COc1ccc2c(O)c(Cc3ccccc3)ccc2c1 | 1900 | 76 | –
17 | Oc1c(Cc2ccccc2)cccc1Cc1ccccc1 | 8800 | 21 | 52000
18 | Oc1c(Cc2ccco2)ccc2ccccc12 | 37 | 84 | –
19 | Cc1cc(C)c2ccc(Cc3ccccc3)c(O)c2c1 | 62 | 44 | –
20 | Oc1c(Cc2cccnc2)ccc2ccccc12 | 230 | 46 | –
21 | CCOc1ccccc1Cc1ccc2ccccc2c1O | 570 | 51 | –

Row | Structure (SMILES) | IC50 [1] [nM] | Inhibition (Mus musculus) [%] | IC50 (Cyclooxygenase) [nM]
22 | COc1cc2ccc(Cc3ccccc3)c(O)c2cc1OC | 1700 | 33 | –
23 | CC(=O)Oc1c(Cc2ccccc2)ccc2ccccc12 | – | 63 | 240000
24 | CS(=O)(=O)c1cc(Cc2ccccc2)c(O)c2ccccc12 | 40000 | 15 | –
25 | COc1cccc2c(O)c(Cc3ccccc3)ccc12 | 100 | 69 | –
26 | Oc1c(Cc2cccc(Oc3ccccc3)c2)ccc2ccccc12 | 83 | 60 | –
27 | O=C(O)CCCCc1ccc2ccccc2c1O | 4200 | 9 | 720000
28 | Oc1c(Cc2ccccc2)cc(Br)c2ccccc12 | 77 | 33 | –
29 | Oc1c(Cc2ccc(Br)cc2)ccc2ccccc12 | 68 | 50 | –
30 | Cn1ccnc1Cc1ccc2ccccc2c1O | 3500 | 9 | –
31 | CSc1ccc(Cc2ccc3ccccc3c2O)cc1 | 48 | 76 | –
32 | CS(=O)(=O)c1ccc(Cc2ccc3ccccc3c2O)cc1 | 240 | 0 | –
33 | NS(=O)(=O)c1cc(Cc2ccccc2)c(O)c2ccccc12 | 9400 | 3 | –
34 | Cc1ccc2ccccc2c1O | 130 | 73 | 3000
35 | Oc1c(Cc2ccc(OCc3ccccc3)cc2)ccc2ccccc12 | 72 | 12 | –
36 | CCOc1ccc(Cc2ccc3ccccc3c2O)cc1 | 62 | 68 | –
37 | Oc1c(Cc2ccccn2)ccc2ccccc12 | 390 | 56 | –
38 | Oc1cc2ccccc2cc1Cc1ccccc1 | 7200 | 33 | 35000
39 | Cn1cccc1Cc1ccc2ccccc2c1O | 140 | 72 | –
40 | Oc1c(Cc2ccncc2)ccc2ccccc12 | 140 | 62 | –
41 | OC(c1ccccc1)c1ccc2ccccc2c1 (centres undefined) | 40000 | 16 | –
42 | O=C(O)c1cc(Cc2ccccc2)c(O)c2ccccc12 | 5800 | 3 | –

Row | Structure (SMILES) | IC50 [1] [nM] | Inhibition (Mus musculus) [%] | IC50 (Cyclooxygenase) [nM]
43 | Oc1c(Cc2ccc3c(c2)OCO3)ccc2ccccc12 | 40 | 78 | –
44 | COc1cccc(Cc2ccc3ccccc3c2O)c1 | 110 | 72 | –
45 | Oc1cccc2ccccc12 [1-NAPHTHOL] | 3600 | 59 | 2000
46 | CN(C)c1ccc(Cc2ccc3ccccc3c2O)cc1 | 140 | 67 | –
47 | O=[N+]([O-])c1ccc(Cc2ccc3ccccc3c2O)cc1 | 48 | 58 | –
48 | Cl.Nc1c(Cc2ccccc2)ccc2ccccc12 | 9100 | 35 | 18000
49 | Cc1ccc(Cc2ccc3ccccc3c2O)cc1 | 24 | 79 | –
50 | Oc1c(Cc2cccc(C(F)(F)F)c2)ccc2ccccc12 | 270 | 67 | –
51 | CC(Cc1ccc(O)c(O)c1)C(C)Cc1ccc(O)c(O)c1 (centres undefined) [NORDIHYDROGUAIARETIC ACID] | – | 25 | 14000
52 | Oc1ccc(Cc2ccccc2)c2ccccc12 | 820 | 42 | 5900
53 | Oc1c(Cc2ccc3ccccc3c2)ccc2ccccc12 | 58 | 52 | –
54 | CCOC(=O)/C=C/c1ccc2ccccc2c1O | 45 | 0 | 11000
55 | Oc1c(Cc2cccs2)ccc2ccccc12 | 60 | 84 | –
56 | Cc1ccccc1Cc1ccc2ccccc2c1O | 120 | 66 | –
57 | CC(C)(C)c1ccc2ccccc2c1O | 180 | 67 | 37000
58 | Oc1cc(Cc2ccccc2)cc2ccccc12 | 690 | 28 | 2700
59 | Oc1c(Cc2ccc(F)cc2)ccc2ccccc12 | 130 | 76 | –
60 | CCOC(=O)c1cc(Cc2ccccc2)c(O)c2ccccc12 | 160 | 16 | –
61 | COc1ccc2ccc(Cc3ccccc3)c(O)c2c1 | 3500 | 52 | –
62 | CC(=O)c1cc(Cc2ccccc2)c(O)c2ccccc12 | 510 | 16 | –
63 | Oc1c(Cc2ccc(Cl)c(Cl)c2)ccc2ccccc12 | 180 | 58 | –
